Active and inactive are the calls of the source. The rule behind the calls is not given here.
Assays:
Aurora kinase B [1] = biological target: T1, Aurora kinase B (Homo sapiens, UniProt Q96GD4); assay: Inhibition of Aurora B (unknown origin) using myelin protein as substrate assessed as ADP generation at 10 uM after 60 mins by ADP-glo assay relative to staurosporine
In short: (§1)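 Aurora A and Aurora B activity read by ADP-Glo, measuring ADP formed from ATP during the kinase reaction. Compounds tested at 10 μM. Inhibition expressed as percentage relative to the staurosporine positive control.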

[2] = biological target: T2, Aurora kinase A (Homo sapiens) (UniProt O14965); assay: Inhibition of Aurora A (unknown origin) using myelin protein as substrate assessed as ADP generation at 10 uM after 60 mins by ADP-glo assay relative to staurosporine; in short: as §1
T2 sequence (whole entry): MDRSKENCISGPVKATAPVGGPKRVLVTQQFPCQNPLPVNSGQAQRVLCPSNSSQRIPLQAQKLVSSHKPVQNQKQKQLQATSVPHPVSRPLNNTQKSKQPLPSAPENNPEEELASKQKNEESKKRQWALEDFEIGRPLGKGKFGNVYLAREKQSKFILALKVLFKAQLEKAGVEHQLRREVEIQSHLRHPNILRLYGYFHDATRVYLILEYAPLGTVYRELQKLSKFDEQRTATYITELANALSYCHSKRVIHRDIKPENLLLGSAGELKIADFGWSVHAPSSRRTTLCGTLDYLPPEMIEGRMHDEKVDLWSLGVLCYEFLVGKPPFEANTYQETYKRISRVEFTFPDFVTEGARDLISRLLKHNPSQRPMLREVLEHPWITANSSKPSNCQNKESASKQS

Aurora kinase B [3] = biological target: T1, Aurora kinase B; assay: Inhibition of Aurora B (unknown origin) using myelin protein as substrate assessed as ADP generation after 60 mins by ADP-glo assay
[4] = Cytotoxicity against human PC3 cells assessed as reduction in cell growth after 48 hrs by SRB assay; assay type: functional; details: PC-3, 48 h
[5] = Cytotoxicity against human NUGC3 cells assessed as reduction in cell growth after 48 hrs by SRB assay; assay type: functional; details: NUGC-3, 48 h
[6] = Cytotoxicity against human HCT15 cells assessed as reduction in cell growth after 48 hrs by SRB assay; assay type: functional; details: HCT-15, 48 h
NCI-H23 = assay: Cytotoxicity against human NCI-H23 cells assessed as reduction in cell growth after 48 hrs by SRB assay; assay type: functional; details: NCI-H23, 48 h
ACHN = assay: Cytotoxicity against human ACHN cells assessed as reduction in cell growth after 48 hrs by SRB assay; assay type: functional
MDA-MB-231 = assay: Cytotoxicity against human MDA-MB-231 cells assessed as reduction in cell growth after 48 hrs by SRB assay; assay type: functional; details: MDA-MB-231, 48 h
PC-3 = assay: Antitumor activity against human PC3 cells xenografted in nu/nu BALB/c mouse assessed as tumor growth inhibition at 50 mg/kg, po administered qd for 16 days relative to control; assay type: functional, organism-based
In short: (§2)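 PC-3 prostate tumours grown as xenografts in nude mice. Dosed orally at 50 mg/kg once daily for 16 days; vehicle was 10% dimethylacetamide plus 10% Tween 80 in water. Tumour volume measured every two or three days, tumours weighed after harvest on day 16, and body weight followed throughout. Treated groups compared with vehicle by Student's t-test.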

Mus musculus = assay: Toxicity in nu/nu BALB/c mouse xenografted with human PC3 cells assessed as loss in body weight at 50 mg/kg, po administered qd for 16 days measured during compound dosing; assay type: organism-based, PC-3; details: in vivo, 384 h; in short: as §2

T1 sequence (Q96GD4 whole entry): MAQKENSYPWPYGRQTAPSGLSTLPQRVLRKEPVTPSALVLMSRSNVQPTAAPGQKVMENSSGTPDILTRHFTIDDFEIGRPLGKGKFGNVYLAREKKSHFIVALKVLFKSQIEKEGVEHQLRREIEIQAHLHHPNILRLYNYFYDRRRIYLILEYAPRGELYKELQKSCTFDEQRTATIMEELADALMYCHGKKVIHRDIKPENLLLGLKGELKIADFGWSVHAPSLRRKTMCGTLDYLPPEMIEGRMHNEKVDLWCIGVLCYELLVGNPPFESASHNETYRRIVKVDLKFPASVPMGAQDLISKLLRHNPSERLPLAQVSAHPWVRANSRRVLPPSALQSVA

| inhibition (Aurora kinase B [1]) | inhibition [2] | SMILES | also measured |
| --- | --- | --- | --- |
| inactive | – | O=C(Nc1cccc(Cl)c1)Nc1cccc(CNc2nc3ccc(OCCN4CCOCC4)cc3o2)c1 | – |
| 63% | 7% | O=C(Nc1ccc(CNc2nc3ccc(OCCN4CCOCC4)cc3o2)cc1)Nc1cccc(F)c1 | – |
| 70% | 2% | O=C(Nc1ccc(COc2ccc3nc(NCCN4CCOCC4)oc3c2)cc1)Nc1ccc(Cl)c(Cl)c1 | IC50 (Aurora kinase B [3]): 49.4 µM |
| 37% | 4% | O=C(Nc1ccc(Cl)cc1)Nc1ccc(COc2ccc3oc(NCCN4CCOCC4)nc3c2)cc1 | – |
| 76% | 10% | COc1ccc(NC(=O)Nc2ccc(CNc3nc4ccc(OCCN5CCOCC5)cc4o3)cc2)cc1 | – |
| 42% | 8% | O=C(Nc1ccc(Cl)cc1)Nc1ccc(CNc2nc3cc(OCCN4CCOCC4)ccc3o2)cc1 | – |
| 30% | – | O=C(Nc1ccccc1)Nc1cccc(CNc2nc3ccc(OCCN4CCOCC4)cc3o2)c1 | – |
| 34% | inactive | O=C(Nc1ccc(F)cc1)Nc1ccc(CNc2nc3ccc(OCCN4CCOCC4)cc3o2)cc1 | – |
| 45% | 8% | O=C(Nc1ccc(Cl)cc1)Nc1cccc(CNc2nc3ccc(OCCN4CCOCC4)cc3o2)c1 | – |
| 58% | 13% | O=C(Nc1ccc(CNc2nc3ccc(OCCN4CCOCC4)cc3o2)cc1)Nc1cccc(Cl)c1 | – |
| 86% | 8% | O=C(Nc1ccc(CNc2nc3ccc(OCCN4CCOCC4)cc3o2)cc1)Nc1ccc(Cl)cc1Cl | IC50 (Aurora kinase B [3]): 0.7 µM |
| 21% | – | O=C(Nc1ccc(CNc2nc3ccc(OCCN4CCOCC4)cc3o2)cc1)c1ccccc1 | – |
| 80% | 1% | O=C(Nc1ccccc1)Nc1cccc(COc2ccc3nc(NCCN4CCOCC4)oc3c2)c1 | – |
| 69% | inactive | O=C(Nc1ccc(Br)cc1)Nc1ccc(CNc2nc3ccc(OCCN4CCOCC4)cc3o2)cc1 | – |
| 94% | inactive | O=C(Nc1ccc(Cl)cc1)Nc1ccc(COc2ccc3nc(NCCN4CCOCC4)oc3c2)cc1 | IC50 (Aurora kinase B [3]): 50.4 µM |
| 65% | inactive | Cc1ccc(NC(=O)Nc2ccc(CNc3nc4ccc(OCCN5CCOCC5)cc4o3)cc2)cc1 | – |
| 40% | 15% | O=C(Nc1ccccc1)Nc1ccc(CNc2nc3ccc(OCCN4CCOCC4)cc3o2)cc1 | – |
| 66% | 5% | O=C(Nc1ccc(Cl)cc1)Nc1ccc(CNc2nc3ccc(OCCN4CCOCC4)cc3o2)cc1 | GI50 [4]: 6.2 µM; GI50 [5]: 5.5 µM; GI50 [6]: 4.8 µM; GI50 (NCI-H23): 4 µM; IC50 (Aurora kinase B [3]): 10.2 µM; GI50 (ACHN): 2.2 µM; GI50 (MDA-MB-231): 7.6 µM |
| 74% | 3% | O=C(Nc1ccc(Br)cc1)Nc1ccc(COc2ccc3oc(NCCN4CCOCC4)nc3c2)cc1 | – |
| 35% | -6% | O=C(Nc1ccc(Br)cc1)Nc1ccc(CNc2nc3cc(OCCN4CCOCC4)ccc3o2)cc1 | – |
| 1% | – | O=C(Nc1cccc(CNc2nc3ccc(OCCN4CCOCC4)cc3o2)c1)c1ccccc1 | – |
| 88% | 24% | O=C(Nc1ccc(CNc2nc3ccc(OCCN4CCOCC4)cc3o2)cc1)Nc1ccc(Cl)c(Cl)c1 | GI50 [4]: 4.8 µM; GI50 [5]: 8.4 µM; GI50 [6]: 3 µM; GI50 (NCI-H23): 3.4 µM; TGI (PC-3): Active; Activity (Mus musculus): Non-toxic; IC50 (Aurora kinase B [3]): 0.6 µM; GI50 (ACHN): 2.6 µM; GI50 (MDA-MB-231): 5 µM |
| 55% | inactive | O=C(Nc1ccc(Br)cc1)Nc1ccc(COc2ccc3nc(NCCN4CCOCC4)oc3c2)cc1 | – |
| inactive | – | O=C(Nc1ccccc1CNc1nc2ccc(OCCN3CCOCC3)cc2o1)c1ccccc1 | – |
| 74% | 5% | O=C(Nc1ccc(COc2ccc3oc(NCCN4CCOCC4)nc3c2)cc1)Nc1ccc(Cl)c(Cl)c1 | – |

Source: ChEMBL document CHEMBL3808344, “Design and synthesis of novel benzoxazole analogs as Aurora B kinase inhibitors” (Bioorg Med Chem Lett, 2016)
